Laboratory results reported in ChEMBL document CHEMBL1139136, “Synthesis of novel diaryl ethers and their evaluation as antimitotic agents” (Bioorg Med Chem Lett, 2007).
Calls of active or inactive are those of the source. No cut-off for these calls is given here.

Assays:
HL-60 = test: Antiproliferative activity against human HL60 cells; format: functional, cell-based
In short: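 Human myeloid leukemia HL-60 cells; antiproliferative IC50 (µM) by a previously described protocol, each series repeated independently at least two to three times.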

Tubulin (Homo sapiens) [1] = target: T1, Tubulin (Homo sapiens) (UniProt P68371+Q9H4B7+P0DPH7+P68366+Q13509+Q71U36+P04350+Q3ZCM7+P07437+P68363+Q9BQE3+Q6PEY2+Q13885+Q9BVA1+Q9BUF5); test: Inhibition of tubulin polymerization at 10 ug/ml; format: protein-complex assay
In short: (§1)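 Kit-based tubulin assembly assay with compounds dissolved in DMSO. All components go into wells held at 0 °C and a baseline is set at 340 nm. Assembly is read at 0 °C and then at 37 °C. Results are percent inhibition against a vehicle control at each tested concentration.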

Tubulin (Homo sapiens) [2] = target: T1, Tubulin (Homo sapiens); test: Inhibition of tubulin polymerization at 1 ug/ml; format: protein-complex assay; in short: as §1
Tubulin (Homo sapiens) [3] = target: T1, Tubulin (Homo sapiens); test: Inhibition of tubulin polymerization at 3 ug/ml; format: protein-complex assay; in short: as §1
Tubulin (Homo sapiens) [4] = target: T1, Tubulin (Homo sapiens); test: Inhibition of tubulin polymerization at 20 ug/ml; format: protein-complex assay

IC50 (HL-60)	Compound	also measured
> 30 µM	CCOC(=O)c1ccc(Oc2ccc(F)c(F)c2)cc1	
> 20 µM	CCOC(=O)c1ccc(Oc2ccc(OC)c(OC)c2)cc1	
> 20 µM	COC(=O)c1cccc(Oc2ccc(N(C)C)cc2)c1	
3.5 µM	CCOC(=O)c1ccc(Oc2ccc(OC)c(F)c2)cc1	inhibition (Tubulin (Homo sapiens) [1]): 12.5%
> 20 µM	COC(=O)c1ccc(Oc2ccc(OC)c(OC)c2)c(N)c1	
> 20 µM	CCOC(=O)c1ccc(Oc2ccc(C#N)cc2)cc1	
> 20 µM	COC(=O)c1cccc(Oc2ccc(C#N)cc2)c1	
20.6 µM	COc1ccc(Oc2ccc(C(=O)NCCc3ccccc3)cc2)cc1F	
> 20 µM	COC(=O)c1cccc(Oc2ccc(OC)cc2)c1	
> 30 µM	CCOC(=O)c1ccc(Oc2ccc(OC)c(F)c2)cc1O	
> 20 µM	CCOC(=O)c1ccc(Oc2ccc(N(C)C)cc2)cc1	
> 30 µM	CCOC(=O)c1ccc(Oc2ccc(F)c(F)c2)cc1O	
> 30 µM	COc1ccc(Oc2ccc(C(=O)N(C)OC)cc2)cc1F	
> 30 µM	CCOC(=O)c1ccc(Oc2ccc(N(C)C)cc2)cc1O	
11.4 µM	COc1cccc(OC)c1Oc1ccc(N(C)C)cc1	inhibition (Tubulin (Homo sapiens) [1]): 12.5%
> 20 µM	COC(=O)c1ccc(Oc2ccc(OC)c(OC)c2)c([N+](=O)[O-])c1	
5.62 µM	COC(=O)c1ccc(Oc2ccc(OC)c(OC)c2)c(I)c1	Activity (Tubulin (Homo sapiens) [1]): inactive
0.34 µM	COc1ccc(S(=O)(=O)Nc2cccnc2Nc2ccc(O)cc2)cc1 [ABT-751]	inhibition (Tubulin (Homo sapiens) [1]): 96.3%; inhibition (Tubulin (Homo sapiens) [2]): 40%; inhibition (Tubulin (Homo sapiens) [3]): 74.6%
> 20 µM	COC(=O)c1cccc(Oc2ccc(OC)c(F)c2)c1	
> 20 µM	CCOC(=O)c1ccc(Oc2ccc(OC)cc2)cc1	
1.5 µM	CCOC(=O)c1ccc(Oc2ccc(OC)c(OC)c2)cc1O	inhibition (Tubulin (Homo sapiens) [1]): 5.5%; inhibition (Tubulin (Homo sapiens) [4]): 13.3%
> 20 µM	CCOC(=O)c1ccc(Oc2ccc(Cl)cc2)cc1	
> 30 µM	COc1ccc(Oc2ccc(C(=O)O)cc2)cc1F	
14.1 µM	COc1ccc(Oc2ccc(C(=O)NC3CC3)cc2)cc1F	inhibition (Tubulin (Homo sapiens) [1]): 8.7%
> 20 µM	COC(=O)c1ccc(Oc2ccc(OC)cc2)c(N)c1	
> 20 µM	COc1cccc(OC)c1Oc1ccc(C#N)cc1	
> 30 µM	CCOC(=O)c1ccc(Oc2ccc(OC)cc2)cc1O	
> 20 µM	COc1ccc(Oc2c(OC)cccc2OC)cc1F	
> 20 µM	COC(=O)c1ccc(Oc2ccc(OC)cc2)c(I)c1	
> 20 µM	COC(=O)c1ccc(Oc2ccc(OC)cc2)c([N+](=O)[O-])c1	
